Results from ChEMBL document CHEMBL1153591, “Exploring bis-(indolyl)methane moiety as an alternative and innovative CAP group in the design of histone deacetylase (HDAC) inhibitors” (Bioorg Med Chem Lett, 2009).

Columns and labels:
NCI-H460 = experiment: Cytotoxicity against human H460 cells after 24 hrs by sulforhodamine B assay; type: functional, cell-based; settings: NCI-H460, 24 h
HCT-116 = experiment: Cytotoxicity against human HCT116 cells after 24 hrs by sulforhodamine B assay; type: functional, cell-based; settings: HCT-116, 24 h
Histone deacetylase 1 = Histone deacetylase 1 (Homo sapiens, UniProt Q13547); experiment: Inhibition of human HDAC1 by fluorimetry
Chain of Histone deacetylase 1 (Q13547 whole entry, the tested form may be a part, canonical isoform): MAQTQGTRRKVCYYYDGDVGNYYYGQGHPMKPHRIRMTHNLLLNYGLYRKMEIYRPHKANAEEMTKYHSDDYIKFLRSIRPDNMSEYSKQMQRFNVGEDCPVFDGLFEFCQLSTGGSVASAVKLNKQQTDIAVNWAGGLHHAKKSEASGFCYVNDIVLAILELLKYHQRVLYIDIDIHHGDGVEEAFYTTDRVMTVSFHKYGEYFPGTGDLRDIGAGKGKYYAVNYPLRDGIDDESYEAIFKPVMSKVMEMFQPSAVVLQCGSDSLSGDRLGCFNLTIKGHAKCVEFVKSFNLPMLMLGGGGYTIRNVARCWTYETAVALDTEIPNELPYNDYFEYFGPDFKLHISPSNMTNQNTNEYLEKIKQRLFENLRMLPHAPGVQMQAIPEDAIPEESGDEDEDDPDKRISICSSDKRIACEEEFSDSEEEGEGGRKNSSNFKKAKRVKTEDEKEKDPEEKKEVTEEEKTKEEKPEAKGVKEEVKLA
Procedure, shortened: (§1)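 Each purified single HDAC isoform incubated with fluorogenic substrate, a p53 fragment (residues […], Arg-His-Lys-Lys(Ac)) carrying an ε-acetylated lysine; deacetylation releases fluorophore, read by fluorimeter. Compounds tested as 10 doses, 1:3 serial dilution starting from 50 µM solution. IC50 from dose-response inhibition curves; trichostatin A as reference compound.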

Histone deacetylase 2 = Histone deacetylase 2 (Homo sapiens, UniProt Q92769); experiment: Inhibition of human HDAC2 by fluorimetry; procedure, shortened: as §1
Chain of Histone deacetylase 2 (Q92769 whole entry): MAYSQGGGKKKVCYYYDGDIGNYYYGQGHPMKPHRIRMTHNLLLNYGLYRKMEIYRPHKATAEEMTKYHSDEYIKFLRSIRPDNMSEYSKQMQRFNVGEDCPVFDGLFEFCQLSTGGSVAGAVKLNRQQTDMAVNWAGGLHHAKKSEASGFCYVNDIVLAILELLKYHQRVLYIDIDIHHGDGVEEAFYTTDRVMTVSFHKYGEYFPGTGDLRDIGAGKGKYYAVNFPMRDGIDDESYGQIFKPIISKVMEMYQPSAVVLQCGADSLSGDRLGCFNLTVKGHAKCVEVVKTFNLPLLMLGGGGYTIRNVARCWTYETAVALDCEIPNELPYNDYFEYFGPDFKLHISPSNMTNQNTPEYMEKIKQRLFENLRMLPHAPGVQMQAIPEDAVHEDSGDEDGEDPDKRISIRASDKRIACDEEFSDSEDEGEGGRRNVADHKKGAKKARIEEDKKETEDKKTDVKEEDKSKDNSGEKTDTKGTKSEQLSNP

Histone deacetylase 3 = Histone deacetylase 3 (Homo sapiens, UniProt O15379); experiment: Inhibition of human HDAC3 by fluorimetry; procedure, shortened: as §1
Chain of Histone deacetylase 3 (O15379 whole entry): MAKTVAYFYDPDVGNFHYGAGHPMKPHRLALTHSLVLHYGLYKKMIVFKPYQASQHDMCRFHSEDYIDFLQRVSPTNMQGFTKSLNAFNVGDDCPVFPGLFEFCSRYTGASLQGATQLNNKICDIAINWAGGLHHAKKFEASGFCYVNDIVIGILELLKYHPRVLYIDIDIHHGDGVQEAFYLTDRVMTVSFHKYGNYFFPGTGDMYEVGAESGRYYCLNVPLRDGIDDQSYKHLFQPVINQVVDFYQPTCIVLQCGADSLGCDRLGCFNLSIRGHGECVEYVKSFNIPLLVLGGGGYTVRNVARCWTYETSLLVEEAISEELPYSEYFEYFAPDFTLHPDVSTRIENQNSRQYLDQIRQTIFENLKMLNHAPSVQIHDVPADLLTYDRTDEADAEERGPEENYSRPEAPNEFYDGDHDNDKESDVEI

Histone deacetylase 4 = Histone deacetylase 4 (Homo sapiens, UniProt P56524); experiment: Inhibition of human HDAC4 by fluorimetry; procedure, shortened: as §1
Chain of Histone deacetylase 4 (P56524 whole entry): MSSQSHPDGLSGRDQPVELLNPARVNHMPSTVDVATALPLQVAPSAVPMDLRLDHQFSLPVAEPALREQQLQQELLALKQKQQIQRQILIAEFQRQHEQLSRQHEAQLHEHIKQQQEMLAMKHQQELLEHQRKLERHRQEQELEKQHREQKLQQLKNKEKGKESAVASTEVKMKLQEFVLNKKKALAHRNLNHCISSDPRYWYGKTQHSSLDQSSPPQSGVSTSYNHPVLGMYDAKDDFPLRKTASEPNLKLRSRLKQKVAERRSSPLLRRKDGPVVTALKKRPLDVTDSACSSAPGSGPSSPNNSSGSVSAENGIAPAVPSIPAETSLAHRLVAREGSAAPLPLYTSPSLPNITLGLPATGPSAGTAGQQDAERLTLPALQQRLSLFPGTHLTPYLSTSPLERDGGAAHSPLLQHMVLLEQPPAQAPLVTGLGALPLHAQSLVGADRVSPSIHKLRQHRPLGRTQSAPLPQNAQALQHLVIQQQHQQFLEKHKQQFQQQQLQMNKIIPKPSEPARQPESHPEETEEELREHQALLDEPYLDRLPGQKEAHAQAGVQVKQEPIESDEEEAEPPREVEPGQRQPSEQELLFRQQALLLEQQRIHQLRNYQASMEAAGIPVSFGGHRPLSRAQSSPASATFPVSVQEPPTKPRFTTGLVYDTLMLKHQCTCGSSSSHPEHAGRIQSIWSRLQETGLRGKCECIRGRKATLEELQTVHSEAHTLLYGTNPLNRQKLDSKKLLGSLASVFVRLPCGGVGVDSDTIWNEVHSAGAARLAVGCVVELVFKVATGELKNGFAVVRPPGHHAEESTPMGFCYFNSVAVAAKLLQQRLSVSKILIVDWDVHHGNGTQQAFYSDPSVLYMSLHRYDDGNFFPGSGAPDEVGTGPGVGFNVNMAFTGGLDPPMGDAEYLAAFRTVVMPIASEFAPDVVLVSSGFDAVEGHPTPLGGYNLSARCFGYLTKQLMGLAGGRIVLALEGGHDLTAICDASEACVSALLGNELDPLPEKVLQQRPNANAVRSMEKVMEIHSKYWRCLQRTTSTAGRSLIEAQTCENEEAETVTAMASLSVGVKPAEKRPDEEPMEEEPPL

Histone deacetylase 5 = Histone deacetylase 5 (Homo sapiens, UniProt Q9UQL6); experiment: Inhibition of human HDAC5 by fluorimetry; procedure, shortened: as §1
Chain of Histone deacetylase 5 (Q9UQL6 whole entry): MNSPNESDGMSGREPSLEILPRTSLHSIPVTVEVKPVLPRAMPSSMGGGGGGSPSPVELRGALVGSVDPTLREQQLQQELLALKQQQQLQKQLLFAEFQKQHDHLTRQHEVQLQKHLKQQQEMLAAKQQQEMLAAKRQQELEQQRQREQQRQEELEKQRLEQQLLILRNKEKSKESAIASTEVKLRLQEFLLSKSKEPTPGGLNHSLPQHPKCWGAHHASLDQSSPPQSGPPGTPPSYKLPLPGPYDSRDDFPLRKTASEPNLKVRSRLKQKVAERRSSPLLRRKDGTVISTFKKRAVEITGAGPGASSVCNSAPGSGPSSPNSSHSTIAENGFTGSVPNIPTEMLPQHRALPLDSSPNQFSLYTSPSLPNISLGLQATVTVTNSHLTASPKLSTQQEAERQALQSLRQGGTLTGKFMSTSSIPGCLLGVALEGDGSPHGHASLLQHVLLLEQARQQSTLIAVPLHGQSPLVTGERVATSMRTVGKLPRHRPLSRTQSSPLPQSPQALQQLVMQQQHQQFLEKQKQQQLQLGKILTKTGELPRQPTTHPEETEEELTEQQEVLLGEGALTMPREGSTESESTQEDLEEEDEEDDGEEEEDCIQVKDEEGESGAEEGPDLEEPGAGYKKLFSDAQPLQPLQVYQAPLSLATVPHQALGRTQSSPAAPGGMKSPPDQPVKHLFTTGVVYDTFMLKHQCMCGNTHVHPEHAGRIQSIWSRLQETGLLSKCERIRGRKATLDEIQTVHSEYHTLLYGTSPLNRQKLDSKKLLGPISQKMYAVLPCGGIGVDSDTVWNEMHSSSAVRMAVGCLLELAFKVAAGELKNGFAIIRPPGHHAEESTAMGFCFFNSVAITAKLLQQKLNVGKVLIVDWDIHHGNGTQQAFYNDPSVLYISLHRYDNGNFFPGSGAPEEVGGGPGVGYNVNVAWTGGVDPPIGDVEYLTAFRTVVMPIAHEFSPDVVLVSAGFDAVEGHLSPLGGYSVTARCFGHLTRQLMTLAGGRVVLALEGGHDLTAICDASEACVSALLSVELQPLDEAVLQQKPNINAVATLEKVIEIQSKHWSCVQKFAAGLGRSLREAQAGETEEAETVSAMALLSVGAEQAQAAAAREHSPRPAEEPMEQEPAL

[1] = biological target: T1, Protein deacetylase HDAC6 (Homo sapiens, UniProt Q9UBN7); experiment: Inhibition of human HDAC6 by fluorimetry; procedure, shortened: as §1
T1 sequence (Q9UBN7 whole entry): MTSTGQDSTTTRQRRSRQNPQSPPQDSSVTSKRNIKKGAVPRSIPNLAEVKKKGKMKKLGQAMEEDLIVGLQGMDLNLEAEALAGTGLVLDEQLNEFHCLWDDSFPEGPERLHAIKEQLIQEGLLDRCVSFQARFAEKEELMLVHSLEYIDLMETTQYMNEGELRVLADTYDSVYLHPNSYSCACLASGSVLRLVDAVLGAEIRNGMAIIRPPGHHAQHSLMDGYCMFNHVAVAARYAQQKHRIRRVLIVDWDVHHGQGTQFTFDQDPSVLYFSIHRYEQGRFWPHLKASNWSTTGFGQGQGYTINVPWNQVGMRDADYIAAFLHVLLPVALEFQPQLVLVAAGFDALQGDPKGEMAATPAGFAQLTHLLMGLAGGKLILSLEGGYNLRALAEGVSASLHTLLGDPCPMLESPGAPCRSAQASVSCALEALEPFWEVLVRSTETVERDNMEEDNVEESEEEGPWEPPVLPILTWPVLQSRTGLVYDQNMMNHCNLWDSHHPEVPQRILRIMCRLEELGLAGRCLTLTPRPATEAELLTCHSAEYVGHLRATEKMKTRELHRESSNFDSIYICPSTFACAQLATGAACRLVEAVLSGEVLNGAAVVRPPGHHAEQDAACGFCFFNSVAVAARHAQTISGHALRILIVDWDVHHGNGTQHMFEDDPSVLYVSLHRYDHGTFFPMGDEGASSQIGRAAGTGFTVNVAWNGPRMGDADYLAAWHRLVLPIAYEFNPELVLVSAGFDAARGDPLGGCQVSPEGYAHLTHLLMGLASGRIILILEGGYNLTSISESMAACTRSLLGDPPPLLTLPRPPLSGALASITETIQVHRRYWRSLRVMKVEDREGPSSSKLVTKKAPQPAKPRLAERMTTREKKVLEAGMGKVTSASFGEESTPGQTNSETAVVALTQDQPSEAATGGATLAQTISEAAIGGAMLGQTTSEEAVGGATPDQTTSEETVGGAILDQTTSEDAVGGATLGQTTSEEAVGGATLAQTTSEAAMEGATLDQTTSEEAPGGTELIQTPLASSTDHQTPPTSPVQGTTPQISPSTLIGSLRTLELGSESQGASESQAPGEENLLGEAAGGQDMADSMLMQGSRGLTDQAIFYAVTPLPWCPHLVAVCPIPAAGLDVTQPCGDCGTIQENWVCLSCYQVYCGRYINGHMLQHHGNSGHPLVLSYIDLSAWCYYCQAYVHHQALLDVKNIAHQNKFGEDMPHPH

Histone deacetylase 8 = biological target: T2, Histone deacetylase 8 (Homo sapiens, UniProt Q9BY41); experiment: Inhibition of human HDAC8 by fluorimetry; procedure, shortened: as §1
T2 sequence (Q9BY41 whole entry): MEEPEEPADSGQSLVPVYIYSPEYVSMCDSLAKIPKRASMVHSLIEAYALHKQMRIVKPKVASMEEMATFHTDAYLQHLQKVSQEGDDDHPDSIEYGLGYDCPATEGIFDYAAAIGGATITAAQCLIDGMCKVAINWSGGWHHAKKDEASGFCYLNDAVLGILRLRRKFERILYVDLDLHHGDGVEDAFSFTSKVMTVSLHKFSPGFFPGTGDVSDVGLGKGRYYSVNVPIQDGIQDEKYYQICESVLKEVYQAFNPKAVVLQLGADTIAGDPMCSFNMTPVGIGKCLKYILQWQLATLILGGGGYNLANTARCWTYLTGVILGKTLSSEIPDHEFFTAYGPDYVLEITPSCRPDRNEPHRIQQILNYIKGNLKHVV

Histone deacetylase 9 = Histone deacetylase 9 (Homo sapiens, UniProt Q9UKV0); experiment: Inhibition of human HDAC9 by fluorimetry; procedure, shortened: as §1
Chain of Histone deacetylase 9 (Q9UKV0 whole entry): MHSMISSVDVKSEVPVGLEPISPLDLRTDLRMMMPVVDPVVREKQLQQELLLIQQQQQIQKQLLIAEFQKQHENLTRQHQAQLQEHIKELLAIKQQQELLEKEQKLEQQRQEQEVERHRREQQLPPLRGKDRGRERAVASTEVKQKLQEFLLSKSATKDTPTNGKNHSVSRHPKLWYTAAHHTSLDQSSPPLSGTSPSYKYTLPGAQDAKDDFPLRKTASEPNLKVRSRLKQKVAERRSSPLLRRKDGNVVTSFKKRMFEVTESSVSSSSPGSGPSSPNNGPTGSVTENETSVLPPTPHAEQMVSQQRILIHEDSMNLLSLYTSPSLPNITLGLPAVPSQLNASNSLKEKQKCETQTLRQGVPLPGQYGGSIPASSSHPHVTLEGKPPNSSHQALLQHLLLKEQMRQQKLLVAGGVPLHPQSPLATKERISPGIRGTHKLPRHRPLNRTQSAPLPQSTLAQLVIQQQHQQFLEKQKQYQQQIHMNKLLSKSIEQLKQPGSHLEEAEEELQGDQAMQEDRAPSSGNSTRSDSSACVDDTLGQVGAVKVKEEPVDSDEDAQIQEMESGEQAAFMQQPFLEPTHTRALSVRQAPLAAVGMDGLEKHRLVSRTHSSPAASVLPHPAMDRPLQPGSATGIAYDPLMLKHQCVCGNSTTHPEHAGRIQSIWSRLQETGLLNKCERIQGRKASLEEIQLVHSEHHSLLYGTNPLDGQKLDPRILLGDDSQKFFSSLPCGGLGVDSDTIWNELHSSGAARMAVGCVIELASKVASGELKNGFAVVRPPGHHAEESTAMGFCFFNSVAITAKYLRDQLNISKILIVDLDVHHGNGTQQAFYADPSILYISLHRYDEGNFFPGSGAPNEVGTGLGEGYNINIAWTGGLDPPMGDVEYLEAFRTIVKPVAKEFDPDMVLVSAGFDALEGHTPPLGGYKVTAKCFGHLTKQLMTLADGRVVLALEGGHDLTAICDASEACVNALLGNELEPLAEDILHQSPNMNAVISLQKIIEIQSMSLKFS

[2] = biological target: T3, Polyamine deacetylase HDAC10 (Homo sapiens, UniProt Q969S8); experiment: Inhibition of human HDAC10 by fluorimetry; procedure, shortened: as §1
T3 sequence (Q969S8 whole entry): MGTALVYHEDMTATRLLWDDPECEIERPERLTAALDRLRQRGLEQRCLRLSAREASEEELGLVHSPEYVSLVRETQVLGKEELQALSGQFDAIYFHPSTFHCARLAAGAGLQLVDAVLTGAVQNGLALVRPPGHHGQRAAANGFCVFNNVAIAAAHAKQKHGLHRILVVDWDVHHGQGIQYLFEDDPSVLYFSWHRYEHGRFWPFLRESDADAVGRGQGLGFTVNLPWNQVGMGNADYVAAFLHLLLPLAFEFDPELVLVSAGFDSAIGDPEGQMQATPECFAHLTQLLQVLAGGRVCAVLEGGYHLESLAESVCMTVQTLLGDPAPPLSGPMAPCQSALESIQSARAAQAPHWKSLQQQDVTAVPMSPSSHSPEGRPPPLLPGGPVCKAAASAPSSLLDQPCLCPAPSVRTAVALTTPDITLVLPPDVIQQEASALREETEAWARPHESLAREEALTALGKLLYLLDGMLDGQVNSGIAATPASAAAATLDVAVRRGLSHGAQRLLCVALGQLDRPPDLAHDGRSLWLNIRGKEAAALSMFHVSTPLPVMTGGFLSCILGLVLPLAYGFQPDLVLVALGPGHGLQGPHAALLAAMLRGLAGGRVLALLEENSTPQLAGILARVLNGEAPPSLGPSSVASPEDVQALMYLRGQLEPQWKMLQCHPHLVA

Histone deacetylase 11 = biological target: T4, Histone deacetylase 11 (Homo sapiens, UniProt Q96DB2); experiment: Inhibition of human HDAC11 by fluorimetry; procedure, shortened: as §1
T4 sequence (Q96DB2 whole entry): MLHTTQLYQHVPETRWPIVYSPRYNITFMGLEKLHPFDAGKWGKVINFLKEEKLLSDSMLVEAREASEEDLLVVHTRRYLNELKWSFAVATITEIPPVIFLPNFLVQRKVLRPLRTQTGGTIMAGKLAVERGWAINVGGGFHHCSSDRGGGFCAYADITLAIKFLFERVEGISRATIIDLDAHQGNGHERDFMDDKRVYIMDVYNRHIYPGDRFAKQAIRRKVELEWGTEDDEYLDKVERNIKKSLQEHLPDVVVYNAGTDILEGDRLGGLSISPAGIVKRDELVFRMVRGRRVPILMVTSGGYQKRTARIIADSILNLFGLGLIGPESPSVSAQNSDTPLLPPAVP

Histone deacetylase 7 = biological target: T5, Histone deacetylase 7 (Homo sapiens, UniProt Q8WUI4); experiment: Inhibition of human HDAC7 by fluorimetry
T5 sequence (Q8WUI4 whole entry): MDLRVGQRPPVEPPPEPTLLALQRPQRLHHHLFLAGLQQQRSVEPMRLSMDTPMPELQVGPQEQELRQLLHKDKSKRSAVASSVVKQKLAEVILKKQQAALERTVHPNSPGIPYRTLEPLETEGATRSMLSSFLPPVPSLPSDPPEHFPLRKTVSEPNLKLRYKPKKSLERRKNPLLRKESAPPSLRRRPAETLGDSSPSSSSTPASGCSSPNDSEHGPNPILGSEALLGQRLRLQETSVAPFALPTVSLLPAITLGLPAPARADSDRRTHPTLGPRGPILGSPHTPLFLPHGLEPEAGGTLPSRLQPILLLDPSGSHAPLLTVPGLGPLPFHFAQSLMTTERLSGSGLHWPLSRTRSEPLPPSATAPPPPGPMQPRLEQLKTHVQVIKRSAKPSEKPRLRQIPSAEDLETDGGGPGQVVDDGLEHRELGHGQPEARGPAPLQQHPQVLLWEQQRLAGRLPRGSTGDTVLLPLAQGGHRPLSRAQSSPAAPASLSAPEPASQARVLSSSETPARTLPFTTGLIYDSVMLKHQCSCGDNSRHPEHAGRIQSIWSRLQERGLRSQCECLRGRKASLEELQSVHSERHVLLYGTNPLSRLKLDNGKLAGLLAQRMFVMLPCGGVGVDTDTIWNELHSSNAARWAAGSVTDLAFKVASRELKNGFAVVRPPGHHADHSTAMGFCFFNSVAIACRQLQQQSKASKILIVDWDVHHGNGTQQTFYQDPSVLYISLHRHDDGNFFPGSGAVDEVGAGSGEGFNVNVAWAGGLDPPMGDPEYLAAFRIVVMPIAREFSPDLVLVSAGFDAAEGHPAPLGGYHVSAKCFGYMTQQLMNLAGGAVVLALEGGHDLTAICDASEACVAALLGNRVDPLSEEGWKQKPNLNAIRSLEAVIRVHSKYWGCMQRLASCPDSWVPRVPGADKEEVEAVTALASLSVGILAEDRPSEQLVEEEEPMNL

SMILES | IC50 (NCI-H460) [µM] | IC50 (HCT-116) [µM] | IC50 (Histone deacetylase 1) [µM] | IC50 (Histone deacetylase 2) [µM] | IC50 (Histone deacetylase 3) [µM] | IC50 (Histone deacetylase 4) [µM] | IC50 (Histone deacetylase 5) [µM] | IC50 [1] [µM] | IC50 (Histone deacetylase 8) [µM] | IC50 (Histone deacetylase 9) [µM] | IC50 [2] [µM] | IC50 (Histone deacetylase 11) [µM] | IC50 (Histone deacetylase 7) [µM]
O=C(CCCCCC(c1c[nH]c2cccc(F)c12)c1c[nH]c2cccc(F)c12)NO | 0.7 | 0.4 | – | – | – | – | – | – | – | – | – | – | –
O=C(CCC(c1c[nH]c2ccccc12)c1c[nH]c2ccccc12)NO | > 20 | > 20 | – | – | – | – | – | – | – | – | – | – | –
O=C(CCCCC(c1c[nH]c2ccccc12)c1c[nH]c2ccccc12)NO | 5.2 | 5.8 | – | – | – | – | – | – | – | – | – | – | –
O=C(CCCCCC(c1c[nH]c2ccccc12)c1c[nH]c2ccccc12)NO | 1.2 | 0.6 | 0.73 | 2 | 0.35 | 1.3 | 0.59 | 0.006 | 0.24 | 0.64 | 0.87 | 0.43 | –
O=C(CCCC(c1c[nH]c2ccccc12)c1c[nH]c2ccccc12)NO | > 20 | > 20 | – | – | – | – | – | – | – | – | – | – | –
Cc1ccc2[nH]cc(C(CCCCCC(=O)NO)c3c[nH]c4ccc(C)cc34)c2c1 | 0.51 | 0.27 | – | – | – | – | – | – | – | – | – | – | –
O=C(/C=C/c1ccc(C(c2c[nH]c3ccccc23)c2c[nH]c3ccccc23)cc1)NO | 2.6 | 2.6 | 4.8 | 3.9 | 0.44 | 4.8 | 4.9 | 4.9 | 0.73 | 3.3 | 4.7 | 0.41 | 4.2
Nc1ccccc1NC(=O)CCCCCC(c1c[nH]c2ccccc12)c1c[nH]c2ccccc12 | > 20 | 16.5 | 21 | 1.1 | 0.26 | 150 | 28 | – | 74 | 50 | 73 | 5.8 | –
Cc1[nH]c2ccccc2c1C(c1ccc(/C=C/C(=O)NO)cc1)c1c(C)[nH]c2ccccc12 | > 20 | > 20 | – | – | – | – | – | – | – | – | – | – | –
O=C(CCCCCc1c[nH]c2ccccc12)NO | 22 | 15 | – | – | – | – | – | – | – | – | – | – | –
